ChEMBL document CHEMBL1123879, “Synthesis and antiarrhythmic activity of novel 3-alkyl-1-[omega-[4-[(alkylsulfonyl)amino]phenyl]-omega- hydroxyalkyl]-1H-imidazolium salts and related compounds” (J Med Chem, 1987)

Tests used:
Canis familiaris [1] = species: Canis familiaris; experiment: (§1) Concentration that causes 20% increase in functional refractory period (FRP) was determined on isolated canine ventricular muscle fibers; details: Canis lupus familiaris; Muscle tissue
Procedure, shortened: (§2)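 Canine right ventricular papillary muscle strips superfused with O2/CO2-gassed saline at 36 ± 0.5 °C. Bipolar electrogram recording. Stimulated at 4× diastolic threshold (2 ms pulses), equilibrated 60 min. FRP measured at 1000 ms cycle length by S2 after every tenth S1 at shortening intervals. Cumulative concentrations; one compound per strip, with vehicle controls. Readout is concentration giving a 20% FRP change, or maximal change; log mean with 90% CI when n > 2.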

Canis familiaris [2] = species: Canis familiaris; experiment: (§3) Concentration that causes 20% increase in ADP95 (action potential duration at 95% repolarization) was determined on isolated canine cardiac Purkinje fibers; assay type: functional; details: Canis lupus familiaris; Purkinje fiber
Procedure, shortened: (§4)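 Canine cardiac Purkinje fibres in gassed physiological saline (95% O2–5% CO2, pH 7.35–7.40) at 36 ± 0.5 °C. Paced at 1.0 Hz with 2 ms pulses at twice diastolic threshold. Intracellular microelectrode recording after up to 1 h of stabilisation; 30 min exposure per concentration; one compound per fibre, with vehicle controls. Readout is concentration giving a 20% change in APD95, or maximal APD95 change; log mean with 90% CI when n > 2.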

Canis familiaris [3] = species: Canis familiaris; experiment: Maximum observed change in ADP95 from control value was determined in isolated canine cardiac uM; assay type: functional; procedure, shortened: as §4
Canis familiaris [4] = species: Canis familiaris; experiment: Maximum observed change in FRP from control was determined in isolated canine ventricular muscle fibers at a concentration of 100 uM; assay type: functional; procedure, shortened: as §2
Canis familiaris [5] = species: Canis familiaris; experiment: as §1; parameters: species or system Canis lupus familiaris, Muscle tissue; procedure, shortened: as §2
Canis familiaris [6] = species: Canis familiaris; experiment: as §3; assay type: functional, Canis lupus familiaris, Purkinje fiber; procedure, shortened: as §4
Canis familiaris [7] = experiment: In vivo antiarrhythmic efficacy in a programmed electrical stimulation (PES) model of mongrel dogs expressed as percent change in heart rate at iv dose range of 0.3-10 mg/kg.; assay type: functional, Canis lupus familiaris
Procedure, shortened: (§5)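 Mongrel dogs (8–17 kg) with two-stage LAD occlusion 24 h earlier, anesthetized with thiopental 15 mg/kg and ventilated; open chest. PES induces SVT/VF; two control arrhythmias 30 min apart. Compound given as 10-min iv infusion, PES repeated 20 min later, dose escalated while still inducible; noninducibility counts as effective. HR and BP reported as % change at effective dose, mean ± SEM.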

Canis familiaris [8] = experiment: In vivo intraduodenal activity in mongrel dogs was assessed by % change in heart rate (10 mg/kg administered intradermally); assay type: functional, Canis lupus familiaris; details: in the assay text read “intraduodenally” for “intradermally”
Procedure, shortened: (§6)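 Healthy dogs (8–20 kg) of either sex, pentobarbital 30 mg/kg iv, ventilated, temperature held at 36 ± 0.5 °C. Compound given intraduodenally as suspension in 0.5% tragacanth. HR, BP and FRP measured at 45 min postdose; second dose if FRP/conduction change below 12%. Active dose means FRP change ≥ 12%; HR and BP given as % change, mean ± SEM.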

Canis familiaris [9] = experiment: In vivo antiarrhythmic efficacy in a programmed electrical stimulation (PES) model of mongrel dogs expressed as minimum effect dose (iv) at iv dose range of 0.3-10 mg/kg.; assay type: functional, Canis lupus familiaris, Heart; procedure, shortened: as §5
Canis familiaris [10] = experiment: In vivo antiarrhythmic efficacy in a programmed electrical stimulation (PES) model of mongrel dogs expressed as percent change in blood pressure at iv dose range of 0.3-10 mg/kg.; assay type: functional, Canis lupus familiaris; procedure, shortened: as §5
Canis familiaris [11] = experiment: In vivo intraduodenal activity in mongrel dogs was assessed by % change in blood pressure (10 mg/kg administered intradermally); assay type: functional, Canis lupus familiaris, Artery; details: in the assay text read “intraduodenally” for “intradermally”; procedure, shortened: as §6
Canis familiaris [12] = experiment: In vivo antiarrhythmic efficacy in a programmed electrical stimulation (PES) model of mongrel dogs reported as number of animals effective at dose range of 0.3-10 mg/kg.; assay type: functional, Canis lupus familiaris, Heart; procedure, shortened: as §5
[13] = biological target: Adrenergic receptor beta (Canis familiaris); experiment: Concentration effective against displacing [3H]dihydroalprenolol from beta adrenergic receptor from canine ventricular tissue
Canis familiaris [14] = species: Canis familiaris; experiment: Concentration that causes 20% increase in ADP95 (action potential duration at 95% repolarization) was determined on isolated canine cardiac Purkinje fibers;range is 11.2-18.6; assay type: functional, Canis lupus familiaris, Purkinje fiber; procedure, shortened: as §4
Canis familiaris [15] = species: Canis familiaris; experiment: Concentration that causes 20% increase in functional refractory period (FRP) was determined on isolated canine ventricular muscle fibers;range is 3.7-162; parameters: species or system Canis lupus familiaris, Muscle tissue; procedure, shortened: as §2
Canis familiaris [16] = experiment: In vivo antiarrhythmic efficacy in a PES model of mongrel dog expressed as percent change in heart rate at iv dose range of 0.1-30 mg/kg.; assay type: functional, Canis lupus familiaris; procedure, shortened: as §5
Canis familiaris [17] = experiment: In vivo intraduodenal activity in mongrel dogs was assessed by percent change in blood pressure at active dose of 10 mg/kg, administered intradermally; assay type: functional, Canis lupus familiaris, Artery; details: in the assay text read “intraduodenally” for “intradermally”; procedure, shortened: as §6
Canis familiaris [18] = experiment: In vivo intraduodenal activity in mongrel dogs was assessed by percent change in heart rate at active dose of 10 mg/kg, administered intradermally; assay type: functional, Canis lupus familiaris; details: in the assay text read “intraduodenally” for “intradermally”; procedure, shortened: as §6
Canis familiaris [19] = experiment: In vivo antiarrhythmic efficacy in a PES model of mongrel dog expressed as percent change in blood pressure at iv dose range of 0.1-30 mg/kg.; assay type: functional, Canis lupus familiaris; procedure, shortened: as §5
Canis familiaris [20] = experiment: In vivo antiarrhythmic efficacy in a programmed electrical stimulation (PES) model of mongrel dogs reported as number of animals effective at dose range of 0.1-30 mg/kg.; assay type: functional, Canis lupus familiaris, Heart; procedure, shortened: as §5
Canis familiaris [21] = experiment: In vivo antiarrhythmic efficacy in a programmed electrical stimulation (PES) model of mongrel dogs expressed as minimum effect dose (iv) at iv dose range of 0.1-30 mg/kg.; assay type: functional, Canis lupus familiaris, Heart; procedure, shortened: as §5
[22] = Canis lupus familiaris, Muscle tissue

SMILES | Activity (Canis familiaris [1]) | Activity (Canis familiaris [2]) | Max delta APD95 (Canis familiaris [3]; Canis lupus familiaris) | Activity (Canis familiaris [5]) [µM] | Activity (Canis familiaris [6]) [µM] | Max delta APD95 (Canis familiaris [3]) [%] | Max delta FRP (Canis familiaris [4]) [%] | further results
C[n+]1ccn(CC(O)c2ccc(NS(=O)(=O)C(F)(F)F)cc2)c1 (stereo not given) | Not recorded | Not recorded | Minimal effects | – | – | – | – | Max delta FRP (Canis familiaris [4]; [22]): Minimal effects
C[n+]1ccn(CC(=O)c2ccc(NS(=O)(=O)C(F)(F)F)cc2)c1 | Not recorded | Not recorded | Minimal effects | – | – | – | – | Max delta FRP (Canis familiaris [4]; [22]): Minimal effects
C[n+]1ccn(CC(O)c2ccc(NS(C)(=O)=O)cc2)c1 (stereo not given) | – | – | – | 8.7 | 0.6 | 55 | 24 | –
C[n+]1ccn(CCCc2ccc(NS(C)(=O)=O)cc2)c1.O=P([O-])(O)O | Not recorded | – | – | – | 7.2 | 47 | 13 | –
CC(C)[n+]1ccn(CC(=O)c2ccc(NS(C)(=O)=O)cc2)c1.[Cl-] | Not recorded | Not recorded | Minimal effects | – | – | – | 14 | –
Cc1c(C)[n+](C)c(C)n1CC(=O)c1ccc(NS(C)(=O)=O)cc1.[Cl-] | – | Not recorded | Minimal effects | 15.8 | – | – | 26 | –
CC[n+]1ccn(CC(O)c2ccc(NS(C)(=O)=O)cc2)c1.[Cl-] (stereo not given) | – | – | – | 28.2 | 6.2 | 65 | 26 | –
C[n+]1ccn(C[C@H](O)c2ccc(NS(C)(=O)=O)cc2)c1.[Cl-] | – | – | – | 14 | 0.3 | 58 | 25 | –
C[n+]1ccn(CC(O)c2ccccc2)c1.[Br-] (stereo not given) | – | Not recorded | – | 50 | – | 12 | 22 | –
Cc1n(CC(=O)c2ccc(NS(C)(=O)=O)cc2)cc[n+]1C.[Cl-] | – | – | – | 14.7 | 24.8 | 33 | 32 | –
C[n+]1ccn(CC(O)c2ccc(NS(C)(=O)=O)cc2)c1.[Cl-] (stereo not given) | – | – | – | 5.9 | 1.6 | 50 | 31 | Heart rate (Canis familiaris [7]): -23%; Heart rate (Canis familiaris [8]): -10%; Min effective dose (Canis familiaris [9]): 6.5; Blood pressure (Canis familiaris [10]): 0%; Blood pressure (Canis familiaris [11]): 5%; No. effective (Canis familiaris [12]): 2; IC50 [13]: 2350 µM
CCS(=O)(=O)Nc1ccc(C(=O)Cn2cc[n+](C)c2)cc1.[Cl-] | – | – | – | 40 | 29 | 33 | 26 | –
CC(C)NCC(O)c1ccc(NS(C)(=O)=O)cc1.Cl (stereo not given) [SOTALOL HYDROCHLORIDE] | – | – | – | – | – | 48 | 23 | Activity (Canis familiaris [14]): 14.4 µM; Activity (Canis familiaris [15]): 24.7 µM; Change (Canis familiaris [16]): -23%; Change (Canis familiaris [17]): 8%; Change (Canis familiaris [18]): -11%; Change (Canis familiaris [19]): -23%; No. of animals (Canis familiaris [20]): 3; Mean effective dose (Canis familiaris [21]): 1.4
